Reference: ChEMBL document CHEMBL1125085, “Synthesis and anticonvulsant activity of some new 2-substituted 3-aryl-4(3H)-quinazolinones” (J Med Chem, 1990)

Experiments:
Mus musculus [1] = test: Rotarod test was used to evaluate neurotoxicity in mice. Toxicity values are reported after 0.5 h. toxicity at 300 mg/kg; - denotes no activity observed at 300 mg/kg toxic; assay type: organism-based; details: in vivo
Mus musculus [2] = test: Subcutaneous metrazole (scMet) test was conducted and median effective dose was determined at the time of peak anticonvulsant and sedative effect.; assay type: functional; details: sc
Method in brief: (§1)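 Pentylenetetrazol (85 mg/kg in mice, 70 mg/kg in rats) was given subcutaneously in the posterior midline as a 0.5% solution. Compounds were in 30% PEG 400, dosed ip in male Carworth Farms no. 1 mice, or orally in mice and Sprague-Dawley rats. ED50 was read at time of peak effect, using groups of 8–16 animals and ≥3 doses giving 10–90% protection. Probit analysis gave 95% confidence intervals.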

Mus musculus [3] = species on record: Mus musculus; test: Median toxic dose was measured at time of peak neurologic deficit.; assay type: functional
Method in brief: (§2)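 Mice dosed ip in 30% PEG 400. Minimal neurotoxicity was scored by rotorod at the time of peak neurologic deficit. Groups of 8–16 mice were used, with at least three points in the 10–90% range, and TD50 with 95% confidence interval was derived by probit analysis.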

Mus musculus [4] = test: MES test was performed after Injecting intraperitoneally at the time of peak anticonvulsant effect in phase II test; assay type: functional; details: ip
Method in brief: (§3)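 Phase II testing in male Carworth Farms no. 1 mice, ip dosing in 30% PEG 400 (0.01 mL/g). Groups of 8–16 mice received a range of doses, giving at least three points in 10–90% protection. ED50 with 95% confidence interval was fitted by probit analysis at the time of peak effect. scMet used pentylenetetrazol 85 mg/kg sc.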

Mus musculus [5] = species on record: Mus musculus; test: Time taken to reach peak activity was reported.; assay type: functional
[6] = Protective index is the ratio of TD50 and ED50 values obtained in the maximal electroshock seizure (MES) test.; assay type: functional
Method in brief: (§4)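 Protective index = TD50/ED50. Both values are medians from groups of 8–16 animals per dose, with at least three points in the 10–90% effect range, fitted by probit analysis. Each was taken at its own time of peak effect: seizure protection for ED50, neurologic deficit for TD50.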

Mus musculus [7] = species on record: Mus musculus; test: Time taken to reach peak toxicity was reported.; assay type: organism-based; details: in vivo
Mus musculus [8] = test: Subcutaneous metrazole (scMet) test was conducted after Injecting intraperitoneally at the time of peak anticonvulsant in phase II test; assay type: functional; method in brief: as §3
[9] = Protective index is the ratio of TD50 and ED50 values obtained in the subcutaneous metrazole (scMet) test.; assay type: functional; method in brief: as §4
Mus musculus [10] = test: Subcutaneous metrazole (scMet) test was conducted and median effective dose was determined at the time of peak anticonvulsant and sedative effect; assay type: functional; details: sc; method in brief: as §1
Mus musculus [11] = test: Rotarod test was used to evaluate neurotoxicity in mice. Toxicity values are reported after 0.5 h.,toxicity at 300 mg/kg; Toxic; assay type: organism-based; set-up: dose 300 mg/kg; details: in vivo
Mus musculus [12] = test: Rotarod test was used to evaluate neurotoxicity in mice. Toxicity values are reported after 4.0 hr toxicity at 300 mg/kg; toxic; assay type: organism-based; set-up: dose 300 mg/kg; details: in vivo
Mus musculus [13] = test: Rotarod test was used to evaluate neurotoxicity in mice. Toxicity values are reported after 0.5 hr at 300 mg/kg; Toxic; assay type: organism-based; set-up: dose 300 mg/kg; details: in vivo
Mus musculus [14] = species on record: Mus musculus; test: Time taken to reach peak activity was reported; assay type: functional
Method in brief: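 Time of peak effect, in hours, was found separately for anticonvulsant activity and for neurotoxicity. ED50 and TD50 were then determined at those times.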

[15] = Median toxic dose was measured at time of peak neurologic deficit; assay type: organism-based; details: mouse, in vivo; method in brief: as §2

Compound: O=C(Cc1nc2ccccc2c(=O)n1-c1ccccc1Cl)c1cccnc1
- Activity (Mus musculus [1]): Toxic

Compound: CCC1(c2ccccc2)C(=O)NCNC1=O [PRIMIDONE]
- ED50 (Mus musculus [2]): 58.6 mg/kg

Compound: O=C(Cc1nc2ccccc2c(=O)n1-c1ccccc1F)c1ccncc1
- TD50 (Mus musculus [3]): 832 mg/kg
- ED50 (Mus musculus [4]): 196 mg/kg
- TPE (Mus musculus [5]): 2 h
- PI [6]: 4.2
- TPE (Mus musculus [7]): 1 h
- ED50 (Mus musculus [8]): 50 mg/kg
- PI [9]: 16.6

Compound: CCC1(c2ccccc2)NC(=O)N(C)C1=O (centres undefined) [MEPHENYTOIN]
- ED50 (Mus musculus [10]): 30.5 mg/kg

Compound: O=C(Cc1nc2ccccc2c(=O)n1-c1ccc(Br)cc1)c1ccncc1
- Activity (Mus musculus [11]): Toxic

Compound: O=C(Cc1nc2ccccc2c(=O)n1-c1ccccc1Br)c1ccncc1
- Activity (Mus musculus [12]): Toxic
- ED50 (Mus musculus [4]): 136 mg/kg
- PI [6]: > 14.7
- ED50 (Mus musculus [8]): 19 mg/kg
- PI [9]: >105
- Activity (Mus musculus [13]): Toxic
- TPE (Mus musculus [14]): 1 h
- TD50 [15]: > 2000 mg/kg
